# Assay results taken from ChEMBL document CHEMBL1157693, “Microwave assisted synthesis and antimicrobial activity of 2-quinoxalinone-3-hydrazone derivatives” (2010).
# Active and inactive are the calls of the source. The calls are words filed in the database; no cut-off is given here.
# Experiments:
# Type in all cases: functional
# Bacillus subtilis [1] = assay: Antibacterial activity against Bacillus subtilis NCIB 3610 after 72 hrs; conditions: NCIB 3610, 72 h
# Summary of the method: (§1)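 MIC by the Russell and Furr method, run on selected Gram-positive and Gram-negative strains. Once the agar had set and its surface had dried, nutrient agar plates were streaked with overnight broth cultures. They were incubated at 37 °C for up to 72 h and scored for presence or absence of growth.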
# [2] = system: Geobacillus stearothermophilus; assay: Antibacterial activity against Bacillus stearothermophilus NCIB 8222 after 72 hrs; conditions: NCIB 8222, 72 h; summary of the method: as §1
# Bacillus subtilis [3] = assay: Antibacterial activity against Bacillus subtilis NCIB 3610 after 24 hrs by agar well diffusion method; on IZ: test concentration or dose not given here
# Summary of the method: (§2)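 Agar well diffusion. Clinical isolates were first checked for viability, then grown in nutrient broth for 8 h at 37 °C. About 0.2 ml of broth culture was mixed into 18 ml molten diagnostic sensitivity test agar cooled to 45 °C and poured into plates. Compounds in DMSO went into bored wells, with streptomycin as reference. Plates stood 1 h for diffusion, then were incubated upright at 37 °C for 24 h. Clear inhibition zones were read in mm.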
# Shigella dysenteriae [4] = assay: Antibacterial activity against Shigella dysenteriae after 24 hrs by agar well diffusion method
# Bacillus cereus [5] = assay: Antibacterial activity against Bacillus cereus NCIB 6349 after 24 hrs by agar well diffusion method; summary of the method: as §2; on IZ: test concentration or dose not given here
# [6] = system: Geobacillus stearothermophilus; assay: Antibacterial activity against Bacillus stearothermophilus NCIB 8222 after 24 hrs by agar well diffusion method; summary of the method: as §2; on IZ: test concentration or dose not given here
# Staphylococcus aureus [7] = assay: Antibacterial activity against Staphylococcus aureus NCIB 8588 after 24 hrs by agar well diffusion method; summary of the method: as §2; on IZ: test concentration or dose not given here
# Escherichia coli [8] = assay: Antibacterial activity against Escherichia coli NCIB 86 after 24 hrs by agar well diffusion method; summary of the method: as §2; on IZ: test concentration or dose not given here
# Bacillus anthracis [9] = assay: Antibacterial activity against Bacillus anthracis after 72 hrs
# Pseudomonas fluorescens = assay: Antibacterial activity against Pseudomonas fluorescens NCIB 3756 after 24 hrs by agar well diffusion method; summary of the method: as §2; on IZ: test concentration or dose not given here
# Pseudomonas aeruginosa = assay: Antibacterial activity against Pseudomonas aeruginosa NCIB 950 after 24 hrs by agar well diffusion method; summary of the method: as §2; on IZ: test concentration or dose not given here
# Klebsiella pneumoniae [10] = assay: Antibacterial activity against Klebsiella pneumoniae NCIB 418 after 72 hrs; conditions: NCIB 418, 72 h; summary of the method: as §1
# Bacillus cereus [11] = assay: Antibacterial activity against Bacillus cereus NCIB 6349 after 72 hrs; summary of the method: as §1
# Shigella dysenteriae [12] = assay: Antibacterial activity against Shigella dysenteriae after 72 hrs
# Summary of the method: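 MIC by agar dilution: compound-containing nutrient agar was set and surface-dried, then streaked with overnight broth culture of the clinical isolate. Incubated at 37 °C for up to 72 h and scored for presence or absence of growth. Streptomycin was the reference.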
# Staphylococcus aureus [13] = assay: Antibacterial activity against Staphylococcus aureus NCIB 8588 after 72 hrs; conditions: NCIB 8588, 72 h; summary of the method: as §1
# Bacillus anthracis [14] = assay: Antibacterial activity against Bacillus anthracis after 24 hrs by agar well diffusion method
# Klebsiella pneumoniae [15] = assay: Antibacterial activity against Klebsiella pneumoniae NCIB 418 after 24 hrs by agar well diffusion method; summary of the method: as §2; on IZ: test concentration or dose not given here
# Escherichia coli [16] = assay: Antibacterial activity against Escherichia coli NCIB 86 after 72 hrs; conditions: NCIB 86, 72 h; summary of the method: as §1
# Candida albicans = assay: Antifungal activity against Candida albicans after 3 days by agar well diffusion method
Compound,MIC (Bacillus subtilis [1]) [µg/mL],MIC [2] [µg/mL],inhibition zone (IZ) (Bacillus subtilis [3]),inhibition zone (IZ) (Shigella dysenteriae [4]),inhibition zone (IZ) (Bacillus cereus [5]),inhibition zone (IZ) [6],inhibition zone (IZ) (Staphylococcus aureus [7]),inhibition zone (IZ) (Escherichia coli [8]),MIC (Bacillus anthracis [9]) [µg/mL],inhibition zone (IZ) (Pseudomonas fluorescens),inhibition zone (IZ) (Pseudomonas aeruginosa),MIC (Klebsiella pneumoniae [10]) [µg/mL],"MIC (Bacillus cereus [11]; NCIB 6349, 72 h) [µg/mL]",MIC (Shigella dysenteriae [12]),MIC (Staphylococcus aureus [13]) [µg/mL],inhibition zone (IZ) (Bacillus anthracis [14]),inhibition zone (IZ) (Klebsiella pneumoniae [15]),MIC (Escherichia coli [16]) [µg/mL],inhibition zone (IZ) (Candida albicans) [mm],MIC (Bacillus cereus [11])
O=c1[nH]c2ccccc2nc1N/N=C1\CCCCC1Cl (stereo unspecified),15.6,31.3,16 mm,0 mm,12 mm,14 mm,12 mm,12 mm,31.3,9 mm,0 mm,31.3,31.3,inactive,62.5,14 mm,13 mm,62.5,15,
O=C1Nc2ccc(Br)cc2/C1=N/Nc1nc2ccccc2[nH]c1=O,62.5,15.6,13 mm,11 mm,15 mm,22 mm,20 mm,13 mm,125,11 mm,0 mm,31.3,62.5,125 µg/mL,15.6,8 mm,15 mm,62.5,15,
O=C1Nc2ccccc2/C1=N/Nc1nc2ccccc2[nH]c1=O,62.5,62.5,14 mm,0 mm,0 mm,13 mm,19 mm,10 mm,125,0 mm,17 mm,62.5,,15.6 µg/mL,31.3,11 mm,12 mm,125,20,inactive
C/C(=N\Nc1nc2ccccc2[nH]c1=O)c1cc2cc(C)ccc2oc1=O,31.3,31.3,16 mm,12 mm,25 mm,15 mm,19 mm,15 mm,62.5,0 mm,10 mm,31.3,7.8,62.5 µg/mL,15.6,14 mm,19 mm,62.5,10,
O=c1[nH]c2ccccc2nc1NN=C1c2ccccc2Cc2ccccc21,31.3,15.6,12 mm,0 mm,25 mm,18 mm,14 mm,20 mm,31.3,0 mm,15 mm,7.8,7.8,inactive,15.6,14 mm,21 mm,15.6,9,
C/C(=N\Nc1nc2ccccc2[nH]c1=O)c1cc2cc(Cl)ccc2oc1=O,7.8,7.8,33 mm,19 mm,30 mm,30 mm,32 mm,30 mm,7.8,10 mm,14 mm,7.8,7.8,15.6 µg/mL,15.6,25 mm,32 mm,7.8,14,
C/C(=N\Nc1nc2ccccc2[nH]c1=O)c1cc2ccccc2oc1=O,7.8,31.3,32 mm,0 mm,20 mm,28 mm,15 mm,30 mm,62.5,0 mm,0 mm,31.3,31.3,inactive,31.3,18 mm,20 mm,31.3,29,
CC/C(C)=N\Nc1nc2ccccc2[nH]c1=O,31.3,31.3,16 mm,0 mm,25 mm,17 mm,19 mm,21 mm,62.5,0 mm,0 mm,62.5,7.8,inactive,15.6,12 mm,19 mm,31.3,22,
NYSTATIN,,,inactive,inactive,inactive,inactive,inactive,inactive,,inactive,inactive,,,,,inactive,inactive,,,
CC(C)=NNc1nc2ccccc2[nH]c1=O,7.8,7.8,30 mm,13 mm,24 mm,30 mm,12 mm,30 mm,62.5,0 mm,0 mm,15.6,15.6,31.3 µg/mL,62.5,14 mm,12 mm,7.8,31,
